Experiment: Toxicity liver stage against HepG2, at 10uM
Type: cell-based
Parameters: test concentration 10 uM, cell line HepG2-A16-CD81EGFP
Conditions: human, HepG2-A16-CD81EGFP cells; read-out: INHIBITION
How it was run: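 Uninfected HepG2-A16-CD81EGFP cells, 3 × 10^3 per well, 1536-well, plated on prespotted compound at 10 μM final, parasite-free screening media added to match infected plates; puromycin 10 μM positive, DMSO 0.5% negative; run in parallel with 48 h PbLuc assay at 37 °C, 5% CO2; viability by CellTiter-Glo luminescence, normalized to controls.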

Row | Compound | cytotoxicity at 10 µM
1 | CN(Cc1cc(C[C@@H]2C[C@H](N)C2(C)C)no1)c1ccccc1 | -1.8%
2 | c1ccc(CNC[C@H]2COCc3nc4cccnc4n32)cc1 | -1.84%
3 | CN(C)CCCNC(=O)c1cc(-c2ccc3c(c2)CCO3)n[nH]1 | -12.8%
4 | O=C(CCc1ccccc1)NCC1CCN(Cc2ccccc2)CC1 | -6.29%
5 | N#Cc1ccc(OC2CCN(C(=O)c3cncc(Br)c3)CC2)nc1 | 3.05%
6 | c1ccc(-c2nnc3sc(CCN4CCCC4)nn23)cc1 | 6.04%
7 | Oc1nnc(-c2cccs2)c2sc(N3CCCCC3)nc12 | 7.52%
8 | Cc1cc(O)c(OCC(=O)Nc2nc3c(s2)CCCCC3)cn1 | 3.93%
9 | Cn1ncc2c1NC(=O)CC2c1ccccc1Cl (centres undefined) | 55.7%
10 | Cn1ccnc1-c1nc(N2CCCCC2)ncc1-c1ccccc1F | 12.4%
11 | CN(C)c1cc(C2CCCN(S(=O)(=O)C3CCCC3)C2)ccn1 (centres undefined) | -20.8%
12 | Cn1nccc1CCC(=O)N1CCC(c2cnccn2)CC1 | -21.7%
13 | O=C(NCCCO)Nc1cnc2cc(Cl)ccc2c1O | 2.05%
14 | Oc1nc(N2CCOCC2)nc2c1CCN(Cc1cccc(F)c1)CC2 | -8.08%
15 | NC(=O)C1(CCCc2ccccn2)CCCN(Cc2ccncc2)C1 (centres undefined) | -4.8%
16 | Cc1cc(C)c2cc(CNCc3ccc(C)o3)c3nn(C)c(=O)n3c2c1 | -1.83%
17 | Cc1nc(C)c(C(=O)Nc2cnn(CC(=O)NC3CCCC3)c2)s1 | -3.33%
18 | O=C(N[C@@H]1CN(CCc2ccc(F)cc2)C[C@H]1O)c1cscn1 | -3.08%
19 | COc1ccc(CN2CCC(c3nnc(-c4scnc4C)o3)CC2)cc1 | -5.03%
20 | CN(C)[C@@H]1CN(C(=O)COc2cccc(F)c2)C[C@H]1O | -10.4%
21 | COC(=O)CNC(=O)c1nc(-c2ccccc2OC)c2cnccn12 | 8.6%
22 | CC(C)NC(=O)N1CCCCC1c1nnc2n1CCNC2 (centres undefined) | 14.3%

Row | Compound | cytotoxicity at 10 µM
23 | O=C(CCn1cncn1)NCC1CCOC1 (centres undefined) | -43.4%
24 | Cc1cc(C)n(CCN2CCC(N(C)Cc3nnc(C)n3C)C2)n1 (centres undefined) | 2.35%
25 | CN(C)C1(CNC(=O)c2c(O)cc(Cl)cc2Cl)CCOCC1 | -9.46%
26 | CCN(CC)S(=O)(=O)c1ccc(CNC(=O)N2CCCCCC2)cc1 | -2.9%
27 | O=C(CN1CCOCC1)N1CCN(C2CCc3ccc(F)cc32)CC1 (centres undefined) | 6.24%
28 | CC(CCN1CCCC1=O)NCc1cnc(C2CCC2)s1 (centres undefined) | -0.743%
29 | COc1ccc(CCCC(=O)N2CCCC(n3cncn3)C2)cc1 (centres undefined) | -6.96%
30 | c1ccc2sc(N3CCCC(Cn4cncn4)C3)nc2c1 (centres undefined) | -40.1%
31 | CC(C)n1nc2c(cc1=O)CN(Cc1nc(-c3ccco3)no1)CC2 | 2.35%
32 | OCC1CCN(c2ccc(NCc3ccsc3)nc2)CC1 | 8.94%
33 | N#Cc1ccc(S(=O)(=O)NC(=O)c2csc(-c3ccco3)n2)cc1 | -8.17%
34 | COc1ncccc1CNc1snc(Cl)c1C#N | 10.2%
35 | CCN(CC1CN(Cc2ccn(C(C)C)n2)CCO1)c1cccnn1 (centres undefined) | 5.06%
36 | CCN(CC1CCCO1)C(=O)Nc1cccc(N2CCOCC2)c1 (centres undefined) | 8.44%
37 | CCOCCN1CCN(Cc2nc(C)no2)CC1CC (centres undefined) | 13.1%
38 | CC(C)c1noc(CN(Cc2ccccc2)C2CC2)n1 | 0.563%
39 | Cc1cc(NCc2ccccc2CN2CCCCC2)n2ncnc2n1 | -1.86%
40 | O=C(Nc1nnc(C2CC2)s1)NC1CCOc2ccccc21 (centres undefined) | 24.2%
41 | O=C(NCCCNC(=O)C1CCC1)NCCn1cccc1 | 0.215%
42 | CC(C)c1nc(S(=O)(=O)N(C)c2ccc(F)cc2)c[nH]1 | -0.131%
43 | Cn1ccnc1CN(CCCO)CC(F)(F)F | 5.68%
44 | CC(NC(=O)Nc1nccs1)c1cccnc1 (centres undefined) | -8.81%

Row | Compound | cytotoxicity at 10 µM
45 | COc1cc2c(c(OC)c1OC)CCN(CCN1CCCCC1)CC2 | -15.7%
46 | CC1COCCN1Cc1nc(Cc2ccccc2)no1 (centres undefined) | 5.17%
47 | COCCOCC(=O)Nc1ccnn1-c1ccc(Cl)cc1 | -11.6%
48 | O=C(Nc1ccc2c(c1)C(=O)NC2)c1ccc(S(=O)(=O)C(F)(F)F)cc1 | 36.9%
49 | NC(=O)CNC(=O)c1ccc(CNCc2ccc(F)cc2F)cc1 | -43.4%
50 | CC(C)N(Cc1ccc(C#N)cc1)C(=O)Nc1ccccn1 | -0.518%
51 | OC1CCN(Cc2ccc(CNc3ccc(Cl)cn3)cc2)CC1 | 0.313%
52 | O=C(CN1CCOCC1CC(=O)c1ccco1)NCc1ccccn1 (centres undefined) | -4.92%
53 | Cn1nc(C(C)(C)C)cc1NC(=O)Cn1ccccc1=O | -10.5%
54 | CC(=O)NCc1nnn2c1CN(c1ncccn1)CCC2 | -107%
55 | NC(=O)[C@H]1CCCN(c2nccc(-c3c[nH]nc3-c3cccnc3)n2)C1 | -5.89%
56 | COc1cccc(OC)c1-c1ccnc2cc(CC(=O)NC(C)C)nn12 | -8.05%
57 | CC(C)[C@H](NS(C)(=O)=O)C(=O)NCc1cc(-c2ccco2)nn1C | -10.5%
58 | Cc1nccn1-c1ccc(NC(=O)C2CCCN2Cc2ccoc2)cc1 (centres undefined) | 0.184%
59 | COCCn1c(=O)n(Cc2cccc(F)c2F)c2cc(C(=O)O)ccc21 | 9.15%
60 | OC[C@@H]1CCCN1Cc1cn(C2CCN(C3CCCC3)CC2)nn1 | -3.73%
61 | COc1nc2c(cc1C(=O)NCc1noc(-c3ccco3)n1)CCC2 | -6.04%
62 | CC(C)(C)c1nc(CN(Cc2cccnc2)C2CN3CCC2CC3)no1 (centres undefined) | -4.09%
63 | CN1CC2(CCCN(Cc3ccc(Oc4ccccc4)cc3)C2)OC1=O (centres undefined) | 15.8%
64 | COc1ccc2[nH]c3c(c2c1)CN(c1cc(NCCO)nc(N)n1)CC3 | 8.75%
65 | CSCC[C@@H](CO)Nc1ccc(-c2nc(C3CC3)no2)cn1 | 0.957%
66 | CN1CCCN(c2cnn(Cc3ccncc3)c(=O)c2)CC1 | 6.75%

Row | Compound | cytotoxicity at 10 µM
67 | COCc1cc(N2CCN(c3ccc(Cl)cn3)CC2)n2nccc2n1 | 8.89%
68 | Oc1cc(CN2CCCCC2c2cccnc2)nc2c(F)cccc12 (centres undefined) | -6.88%
69 | CNc1nc(C(=O)N2C[C@@H]3CCN(C)[C@@H]3C2)cs1 | -10.8%
70 | CC(=O)N1CCC(C(=O)N2CCOC(CC3CCCCC3)C2)CC1 (centres undefined) | -13.7%
71 | CCC(CC)NCC(C)Oc1cccnc1 (centres undefined) | 8.26%
72 | CN(CC(=O)N1CCOC(CCc2ccccc2)C1)Cc1ccccn1 (centres undefined) | -1.83%
73 | N#Cc1cccc(Oc2ccc(CN3CCCC3)cc2Cl)n1 | -16%
74 | Cc1ccc(CN2CCC3(CCCN(Cc4ccc(F)c(F)c4)C3)C2)o1 (centres undefined) | 9.39%
75 | COc1cccc(OCCc2nc3c(cc2C(N)=O)CCC3)c1 | 7.32%
76 | COc1ccc(C(=O)N2C[C@@H](NC(=O)N(C)C)[C@H](C(C)C)C2)c(OC)n1 | 3.6%
77 | CCN1CCC(CC(=O)N(C)CC(=O)c2ccc(O)cc2)CC1 | 1.73%
78 | Cc1nccc(N[C@H]2CN(C(=O)CCN3CCCC3=O)C[C@@H]2C(C)C)n1 | -6.3%
79 | CC(C)[C@H]1CN(C2Cc3ccccc3C2)C[C@@H]1NS(C)(=O)=O | -16%
80 | CN1CCN(Cc2ccc(-c3ccc(-c4ccn[nH]4)cc3)nc2)CC1 | 3.61%
81 | Cc1cc(F)ccc1CN1CCCC(O)(CN2CCCC2)C1 (centres undefined) | -5.19%
82 | CCNc1cc2c(nn1)CCN(C(=O)c1ccnc(-n3ccnc3)c1)C2 | -3.01%
83 | Cc1cnn(CCNCC(O)COc2ccc(F)cc2)c1 (centres undefined) | -1.76%
84 | NC(=O)CN1CCCN(C(=O)Cc2ccc(Br)cc2)CC1 | -6.58%
85 | CC(C)(O)CN1CCN(C(=O)c2sccc2C#N)CC1 | -7.3%
86 | O=C(CCNC(=O)c1ccoc1)Nc1cc(F)cc(F)c1 | -7.41%
87 | Cc1noc(C)c1CN1CCc2nn(C(C)C)c(=O)cc2C1 | -8.87%
88 | N#Cc1ccc(S(=O)(=O)NC(=O)C2CC2)c(C(F)(F)F)c1 | -11.1%

Row | Compound | cytotoxicity at 10 µM
89 | CC(C)n1cc(CN2CCCN(C(=O)c3cc(Cl)c[nH]3)CC2)cn1 | -10.9%
90 | COC(C(=O)N1CCCN(Cc2cscn2)CC1)c1ccccc1 (centres undefined) | -8.34%
91 | CCOc1ccc(Cl)cc1C1CCCCN1 (centres undefined) | 9.15%
92 | c1c(CN2CCCC2)nc2n1CCN(C1CCOCC1)C2 | 0.641%
93 | CS(=O)(=O)N1CC[C@H]2O[C@H](C(=O)NCCc3ccccn3)CC[C@H]21 | 8.5%
94 | CC(C)(C)C(=O)N1C[C@H](c2ccsc2)[C@H]2CN(Cc3cccs3)CC[C@H]21 | 12.7%
95 | Cc1ccc(CN2CC3(CCN(C(=O)c4cscn4)C3)C2)o1 | 5.28%
96 | O=C(NCC1CC1)[C@H]1C[C@@H]2CCN(CCc3ccccc3)C[C@H]2O1 | -75.5%
97 | CN(C)CCN1CCOCC2(CCCN(C(=O)c3ccccn3)C2)C1 (centres undefined) | 6.67%
98 | CC(C)N1CC[C@H]2[C@H](C[C@@H](Cn3cccn3)N2c2nccs2)C1 | 3.28%
99 | O=C(C1CCCC1)N1C[C@@H]2CCN(c3cccnc3)C[C@@H]2C1 | -78.4%
100 | CO[C@@H]1CCN(Cc2nccs2)C[C@@H]1Cc1cccc(C)c1 | -71.8%
101 | Cc1noc(C)c1CN1Cc2cnn(C)c2C(COCC2CC2)C1 (centres undefined) | -76.5%
102 | Cc1ccc(CN2CCCn3nnc(COCCN(C)C)c3C2)s1 | -114%
103 | O=C(C[C@@H]1COC[C@H]2CN(Cc3cccnc3)C[C@@H]12)NCC1CC1 | 0.752%
104 | COc1cccc(CN2CCc3nc4ccsc4c(=O)n3CC2)c1 | -26.5%
105 | O=C(NC[C@]12COC[C@H]1CN(Cc1ccco1)C2)c1ccccc1 | -2.53%
106 | CN(Cc1cccnc1)C[C@H]1OC[C@@H]2CCN(C(=O)C3CC3)C[C@@H]21 | -117%
107 | c1cncc(COCc2cncc3c2CCN(Cc2ccoc2)C3)c1 | -109%
108 | C=C1C(C)(C)[C@@H]2CC[C@]1(C(=O)N1CCC(n3cc(CO)nn3)CC1)C2 | -7.73%
109 | CNC(=O)N1C[C@@H]2C[C@H](C(=O)Nc3cccnc3)[C@H](C1)O2 | -76.2%

From ChEMBL document CHEMBL4513216, “Probing the Open Global Health Chemical Diversity Library for Multistage-Active Starting Points for Next-Generation Antimalarials” (ACS Infect Dis, 2020)
